Experimental data from ChEMBL document CHEMBL1629545, “A morpholino oligomer targeting highly conserved internal ribosome entry site sequence is able to inhibit multiple species of picornavirus” (Antimicrob Agents Chemother, 2008).

Tests used:
Poliovirus 1 = test: Antiviral activity against Human poliovirus type 1 infected in Human HeLa cells assessed as log reduction in viral titer at 5 uM measured after 24 hrs post infection by plaque assay; format: functional, organism-based
How it was run: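 Nearly confluent HeLa cells were infected 1 h with a clinical PV1 isolate (passaged once in Vero and once in HeLa) at MOI 0.05. Inoculum was replaced by medium with 10% calf serum containing PPMO (2.5 or 5 μM) or water, at 37°C. Supernatant titre at 24 h p.i. was measured by plaque assay with 36 h plaque development.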

Vero = test: Cytotoxicity against African green monkey Vero cells at 10 uM after 24 hrs by MTS assay; format: cell-based; settings: chlorocebus sabaeus
rhinovirus B14 = test: Antiviral activity against Human rhinovirus type 14 infected in Human HeLa cell assessed as log reduction in viral titer at 5 uM measured after 48 hrs post infection by plaque assay; format: functional, organism-based
How it was run: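 HRV14 from an infectious clone was used to infect nearly confluent HeLa cells for 1 h at MOI 0.03. Cells were then kept in 10% calf serum medium with PPMO or water at 34°C. Supernatant titre at 48 h p.i. was measured by plaque assay at 34°C with 72 h plaque development. Two experiments were averaged.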

HeLa = test: Cytotoxicity against human HeLa cells at 1 to 10 uM after 24 hrs by MTS assay; format: cell-based
How it was run: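 HeLa cells at ~80% confluence, uninfected, exposed to 1–100 μM PPMO or water (mock) in serum-free DMEM-F-12 (1:1) for 24 h. MTS reagent was added for 4 h and absorbance read at 492 nm. Viability was expressed as percent of water-treated cells (set to 100%), averaged over 12 wells.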

SK-N-MC = test: Cytotoxicity against human SK-N-MC cell at 10 uM after 24 hrs by MTS assay; format: cell-based

Cc1cn([C@H]2CN(P(=O)(OC[C@@H]3CN(P(=O)(OC[C@@H]4CNC[C@H](n5cnc6c(=O)[nH]c(N)nc65)O4)N(C)C)C[C@H](n4cnc5c(N)ncnc54)O3)N(C)C)C[C@@H](COP(=O)(N(C)C)N3C[C@@H](COP(=O)(N(C)C)N4C[C@@H](COP(=O)(N(C)C)N5C[C@@H](COP(=O)(N(C)C)N6C[C@@H](COP(=O)(N(C)C)N7C[C@@H](COP(=O)(N(C)C)N8C[C@@H](COP(=O)(N(C)C)N9C[C@@H](COP(=O)(N(C)C)N%10C[C@@H](COP(=O)(N(C)C)N%11C[C@@H](COP(=O)(N(C)C)N%12C[C@@H](COP(=O)(N(C)C)N%13C[C@@H](COP(=O)(N(C)C)N%14C[C@@H](COP(=O)(N(C)C)N%15C[C@@H](COP(=O)(N(C)C)N%16C[C@@H](COP(=O)(N(C)C)N%17C[C@@H](COP(=O)(N(C)C)N%18C[C@@H](COP(=O)(N(C)C)N%19C[C@@H](COP(=O)(N(C)C)N%20C[C@@H](COP(=O)(N(C)C)N%21C[C@@H](COP(=O)(N(C)C)N%22C[C@@H](COP(=O)(N(C)C)N%23C[C@@H](COP(=O)(N(C)C)N%24CCN(C(=O)[C@H](CS)NC(=O)[C@H](Cc%25ccccc%25)NC(=O)[C@H](Cc%25ccccc%25)NC(=O)[C@H](CCCNC(=N)N)NC(=O)[C@H](CCCNC(=N)N)NC(=O)[C@H](CCCNC(=N)N)NC(=O)[C@H](CCCNC(=N)N)NC(=O)[C@H](CCCNC(=N)N)NC(=O)[C@H](CCCNC(=N)N)NC(=O)[C@H](CCCNC(=N)N)NC(=O)[C@H](CCCNC(=N)N)NC(=O)[C@@H](N)CCCNC(=N)N)CC%24)O[C@@H](n%24cnc%25c(=O)[nH]c(N)nc%25%24)C%23)O[C@@H](n%23cnc%24c(N)ncnc%24%23)C%22)O[C@@H](n%22cnc%23c(=O)[nH]c(N)nc%23%22)C%21)O[C@@H](n%21cnc%22c(N)ncnc%22%21)C%20)O[C@@H](n%20cnc%21c(N)ncnc%21%20)C%19)O[C@@H](n%19cnc%20c(N)ncnc%20%19)C%18)O[C@@H](n%18ccc(N)nc%18=O)C%17)O[C@@H](n%17cnc%18c(N)ncnc%18%17)C%16)O[C@@H](n%16ccc(N)nc%16=O)C%15)O[C@@H](n%15cnc%16c(=O)[nH]c(N)nc%16%15)C%14)O[C@@H](n%14cnc%15c(=O)[nH]c(N)nc%15%14)C%13)O[C@@H](n%13cnc%14c(N)ncnc%14%13)C%12)O[C@@H](n%12ccc(N)nc%12=O)C%11)O[C@@H](n%11cnc%12c(N)ncnc%12%11)C%10)O[C@@H](n%10ccc(N)nc%10=O)C9)O[C@@H](n9ccc(N)nc9=O)C8)O[C@@H](n8ccc(N)nc8=O)C7)O[C@@H](n7cnc8c(N)ncnc87)C6)O[C@@H](n6cnc7c(N)ncnc76)C5)O[C@@H](n5cnc6c(N)ncnc65)C4)O[C@@H](n4cnc5c(=O)[nH]c(N)nc54)C3)O2)c(=O)[nH]c1=O (stereo partly specified)
FC (Poliovirus 1): 2 | Activity (Vero): Non-toxic | FC (rhinovirus B14): 2 | Activity (HeLa): Non-toxic | Activity (SK-N-MC): Non-toxic

Cc1cn([C@H]2CNC[C@@H](COP(=O)(N(C)C)N3C[C@@H](COP(=O)(N(C)C)N4C[C@@H](COP(=O)(N(C)C)N5C[C@@H](COP(=O)(N(C)C)N6C[C@@H](COP(=O)(N(C)C)N7C[C@@H](COP(=O)(N(C)C)N8C[C@@H](COP(=O)(N(C)C)N9C[C@@H](COP(=O)(N(C)C)N%10C[C@@H](COP(=O)(N(C)C)N%11C[C@@H](COP(=O)(N(C)C)N%12C[C@@H](COP(=O)(N(C)C)N%13C[C@@H](COP(=O)(N(C)C)N%14C[C@@H](COP(=O)(N(C)C)N%15C[C@@H](COP(=O)(N(C)C)N%16C[C@@H](COP(=O)(N(C)C)N%17C[C@@H](COP(=O)(N(C)C)N%18C[C@@H](COP(=O)(N(C)C)N%19C[C@@H](COP(=O)(N(C)C)N%20C[C@@H](COP(=O)(N(C)C)N%21C[C@@H](COP(=O)(N(C)C)N%22C[C@@H](COP(=O)(N(C)C)N%23CCN(C(=O)[C@H](CS)NC(=O)[C@H](Cc%24ccccc%24)NC(=O)[C@H](Cc%24ccccc%24)NC(=O)[C@H](CCCNC(=N)N)NC(=O)[C@H](CCCNC(=N)N)NC(=O)[C@H](CCCNC(=N)N)NC(=O)[C@H](CCCNC(=N)N)NC(=O)[C@H](CCCNC(=N)N)NC(=O)[C@H](CCCNC(=N)N)NC(=O)[C@H](CCCNC(=N)N)NC(=O)[C@H](CCCNC(=N)N)NC(=O)[C@@H](N)CCCNC(=N)N)CC%23)O[C@@H](n%23cnc%24c(=O)[nH]c(N)nc%24%23)C%22)O[C@@H](n%22cnc%23c(=O)[nH]c(N)nc%23%22)C%21)O[C@@H](n%21ccc(N)nc%21=O)C%20)O[C@@H](n%20cnc%21c(=O)[nH]c(N)nc%21%20)C%19)O[C@@H](n%19cc(C)c(=O)[nH]c%19=O)C%18)O[C@@H](n%18ccc(N)nc%18=O)C%17)O[C@@H](n%17cc(C)c(=O)[nH]c%17=O)C%16)O[C@@H](n%16cc(C)c(=O)[nH]c%16=O)C%15)O[C@@H](n%15ccc(N)nc%15=O)C%14)O[C@@H](n%14ccc(N)nc%14=O)C%13)O[C@@H](n%13cnc%14c(N)ncnc%14%13)C%12)O[C@@H](n%12cc(C)c(=O)[nH]c%12=O)C%11)O[C@@H](n%11cnc%12c(=O)[nH]c(N)nc%12%11)C%10)O[C@@H](n%10cnc%11c(N)ncnc%11%10)C9)O[C@@H](n9cc(C)c(=O)[nH]c9=O)C8)O[C@@H](n8ccc(N)nc8=O)C7)O[C@@H](n7cnc8c(N)ncnc87)C6)O[C@@H](n6ccc(N)nc6=O)C5)O[C@@H](n5cnc6c(N)ncnc65)C4)O[C@@H](n4cnc5c(=O)[nH]c(N)nc54)C3)O2)c(=O)[nH]c1=O (stereo partly specified)
Activity (Vero): Non-toxic | Activity (HeLa): Non-toxic | Activity (SK-N-MC): Non-toxic

Cc1cn([C@H]2CN(P(=O)(OC[C@@H]3CN(P(=O)(OC[C@@H]4CN(P(=O)(OC[C@@H]5CN(P(=O)(OC[C@@H]6CN(P(=O)(OC[C@@H]7CNC[C@H](n8cnc9c(=O)[nH]c(N)nc98)O7)N(C)C)C[C@H](n7ccc(N)nc7=O)O6)N(C)C)C[C@H](n6cnc7c(N)ncnc76)O5)N(C)C)C[C@H](n5cnc6c(N)ncnc65)O4)N(C)C)C[C@H](n4ccc(N)nc4=O)O3)N(C)C)C[C@@H](COP(=O)(N(C)C)N3C[C@@H](COP(=O)(N(C)C)N4C[C@@H](COP(=O)(N(C)C)N5C[C@@H](COP(=O)(N(C)C)N6C[C@@H](COP(=O)(N(C)C)N7C[C@@H](COP(=O)(N(C)C)N8C[C@@H](COP(=O)(N(C)C)N9C[C@@H](COP(=O)(N(C)C)N%10C[C@@H](COP(=O)(N(C)C)N%11C[C@@H](COP(=O)(N(C)C)N%12C[C@@H](COP(=O)(N(C)C)N%13C[C@@H](COP(=O)(N(C)C)N%14C[C@@H](COP(=O)(N(C)C)N%15C[C@@H](COP(=O)(N(C)C)N%16C[C@@H](COP(=O)(N(C)C)N%17C[C@@H](COP(=O)(N(C)C)N%18CCN(C(=O)[C@H](CS)NC(=O)[C@H](Cc%19ccccc%19)NC(=O)[C@H](Cc%19ccccc%19)NC(=O)[C@H](CCCNC(=N)N)NC(=O)[C@H](CCCNC(=N)N)NC(=O)[C@H](CCCNC(=N)N)NC(=O)[C@H](CCCNC(=N)N)NC(=O)[C@H](CCCNC(=N)N)NC(=O)[C@H](CCCNC(=N)N)NC(=O)[C@H](CCCNC(=N)N)NC(=O)[C@H](CCCNC(=N)N)NC(=O)[C@@H](N)CCCNC(=N)N)CC%18)O[C@@H](n%18cnc%19c(=O)[nH]c(N)nc%19%18)C%17)O[C@@H](n%17cc(C)c(=O)[nH]c%17=O)C%16)O[C@@H](n%16ccc(N)nc%16=O)C%15)O[C@@H](n%15cc(C)c(=O)[nH]c%15=O)C%14)O[C@@H](n%14cnc%15c(=O)[nH]c(N)nc%15%14)C%13)O[C@@H](n%13cc(C)c(=O)[nH]c%13=O)C%12)O[C@@H](n%12cc(C)c(=O)[nH]c%12=O)C%11)O[C@@H](n%11cc(C)c(=O)[nH]c%11=O)C%10)O[C@@H](n%10ccc(N)nc%10=O)C9)O[C@@H](n9cnc%10c(=O)[nH]c(N)nc%109)C8)O[C@@H](n8cc(C)c(=O)[nH]c8=O)C7)O[C@@H](n7cc(C)c(=O)[nH]c7=O)C6)O[C@@H](n6cc(C)c(=O)[nH]c6=O)C5)O[C@@H](n5cc(C)c(=O)[nH]c5=O)C4)O[C@@H](n4ccc(N)nc4=O)C3)O2)c(=O)[nH]c1=O (stereo partly specified)
Activity (Vero): Non-toxic | Activity (HeLa): Non-toxic | Activity (SK-N-MC): Non-toxic
